Experimental data reported in ChEMBL document CHEMBL3526048, “In vitro metabolism of rivoglitazone, a novel peroxisome proliferator-activated receptor γ agonist, in rat, monkey, and human liver microsomes and freshly isolated hepatocytes” (Drug Metab Dispos, 2011).

How the values were obtained:
Cytochrome P450 2C8 = molecular target: T1, Cytochrome P450 2C8 (Homo sapiens, UniProt P10632); experiment: Activity of human CYP2C8 expressed in microsomes isolated from baculovirus infected insect cell assessed as enzyme-mediated compound formation treated with [14C]-rivoglitazone at 20 uM after 2 hrs by radio-HPLC/LC-MS/MS analysis in presence of NADPH-generating system; assay type: ADME
T1 sequence (P10632 whole entry): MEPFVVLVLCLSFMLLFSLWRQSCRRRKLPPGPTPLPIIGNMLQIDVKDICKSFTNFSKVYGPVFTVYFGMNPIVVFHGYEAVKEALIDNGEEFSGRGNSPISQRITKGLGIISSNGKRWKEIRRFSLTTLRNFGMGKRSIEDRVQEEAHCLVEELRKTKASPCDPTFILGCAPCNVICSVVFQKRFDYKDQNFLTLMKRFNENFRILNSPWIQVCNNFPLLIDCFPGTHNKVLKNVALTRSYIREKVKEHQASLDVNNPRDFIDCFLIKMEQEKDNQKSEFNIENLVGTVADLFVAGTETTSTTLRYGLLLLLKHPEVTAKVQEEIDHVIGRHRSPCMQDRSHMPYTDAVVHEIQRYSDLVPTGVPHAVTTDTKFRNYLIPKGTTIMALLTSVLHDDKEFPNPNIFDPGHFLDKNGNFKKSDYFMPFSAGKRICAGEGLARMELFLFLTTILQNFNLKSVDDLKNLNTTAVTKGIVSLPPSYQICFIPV
Summary of the method: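 Baculovirus/insect-cell microsomes expressing single human CYPs, 1 mg/ml protein, with 50 mM potassium phosphate (pH 7.4) or 100 mM Tris-HCl (pH 7.5). NADPH-generating system: 2 mM NADP⁺, 20 mM glucose 6-phosphate, 2 units/ml G6PDH, 10 mM MgCl₂. [¹⁴C]rivoglitazone at 20 μM, 2 h at 37°C with shaking. Control used insect-cell control supersomes. Stopped with acetonitrile; supernatant concentrated under nitrogen; metabolites analysed by radio-HPLC, LC-MS and LC-MS/MS.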

[1] = Drug level in cynomolgus monkey liver microsomes treated with [14C]-rivoglitazone at 20 uM after 2 to 4 hrs by radio-HPLC/LC-MS/MS analysis in presence of UDPGA, UDPGA/SAM and NADPH-generating system; assay type: ADME, Macaca fascicularis
Cytochrome P450 1A2 = molecular target: T2, Cytochrome P450 1A2 (Homo sapiens, UniProt P05177); experiment: Activity of human CYP1A2 expressed in microsomes isolated from baculovirus infected insect cell assessed as enzyme-mediated (2S,3S,4S,5R,6R)-6-((1-carboxy-2-(4-((6-methoxy-1-methyl-1H-benzo[d]imidazol-2-yl)methoxy)phenyl)ethylthio)carbonylamino)-3,4,5-trihydroxytetrahydro-2H-pyran-2-carboxylic acid formation at 20 uM after 2 hrs by radio-HPLC/LC-MS/MS analysis in presence of NADPH-generating system/SAM; assay type: ADME
T2 sequence (P05177 whole entry): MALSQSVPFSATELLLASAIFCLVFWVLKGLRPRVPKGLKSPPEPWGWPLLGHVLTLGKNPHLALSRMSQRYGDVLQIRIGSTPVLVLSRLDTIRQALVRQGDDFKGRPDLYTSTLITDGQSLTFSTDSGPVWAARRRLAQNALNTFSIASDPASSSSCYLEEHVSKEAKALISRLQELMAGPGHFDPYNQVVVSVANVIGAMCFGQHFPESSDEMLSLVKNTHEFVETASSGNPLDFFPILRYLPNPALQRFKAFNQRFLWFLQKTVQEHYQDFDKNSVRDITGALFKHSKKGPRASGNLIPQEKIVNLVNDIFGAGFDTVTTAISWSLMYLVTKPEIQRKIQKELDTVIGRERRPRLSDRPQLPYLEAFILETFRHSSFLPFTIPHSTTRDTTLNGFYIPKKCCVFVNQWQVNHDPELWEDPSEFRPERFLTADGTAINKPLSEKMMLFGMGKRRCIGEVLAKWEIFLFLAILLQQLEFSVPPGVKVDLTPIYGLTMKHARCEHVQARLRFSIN

[2] = Drug metabolism in rat hepatocytes assessed as formation of 2-hydroxy-3-(4-((6-methoxy-1-methyl-1H-benzo[d]imidazol-2-yl)methoxy)phenyl)propanamide at 30 uM after 3 hrs by radio-HPLC/LC-MS/MS analysis in presence of NADPH-generating system and NADPH-generating system/SAM; assay type: ADME, cell-based, Hepatocyte
Liver microsome = experiment: Drug metabolism in human liver microsomes assessed as formation of 3-(4-((6-methoxy-1-methyl-1H-benzo[d]imidazol-2-yl)methoxy)phenyl)-2-(methylsulfonyl)propanamide at 20 uM after 2 hrs by radio-HPLC/LC-MS/MS analysis in presence of NADPH-generating system/SAM; assay type: ADME
[3] = Drug metabolism in human hepatocytes assessed as formation of (2S,3S,4S,5R,6R)-3,4,5-trihydroxy-6-(5-(4-((6-methoxy-1-methyl-1H-benzo[d]imidazol-2-yl)methoxy)benzyl)-2,4-dioxothiazolidin-3-yl)tetrahydro-2H-pyran-2-carboxylic acid at 30 uM after 3 hrs by radio-HPLC/LC-MS/MS analysis; assay type: ADME, cell-based, Hepatocyte
Cytochrome P450 2C19 = Cytochrome P450 2C19 (Homo sapiens, UniProt P33261); experiment: Activity of human CYP2C19 expressed in microsomes isolated from baculovirus infected insect cell assessed as enzyme-mediated 3-(4-((6-methoxy-1-methyl-1H-benzo[d]imidazol-2-yl)methoxy)phenyl)-2-(methylthio)propanoic acid formation at 20 uM after 2 hrs by radio-HPLC/LC-MS/MS analysis in presence of NADPH-generating system/SAM and UDPGA/SAM; assay type: ADME
Cytochrome P450 2C19, sequence (P33261 whole entry): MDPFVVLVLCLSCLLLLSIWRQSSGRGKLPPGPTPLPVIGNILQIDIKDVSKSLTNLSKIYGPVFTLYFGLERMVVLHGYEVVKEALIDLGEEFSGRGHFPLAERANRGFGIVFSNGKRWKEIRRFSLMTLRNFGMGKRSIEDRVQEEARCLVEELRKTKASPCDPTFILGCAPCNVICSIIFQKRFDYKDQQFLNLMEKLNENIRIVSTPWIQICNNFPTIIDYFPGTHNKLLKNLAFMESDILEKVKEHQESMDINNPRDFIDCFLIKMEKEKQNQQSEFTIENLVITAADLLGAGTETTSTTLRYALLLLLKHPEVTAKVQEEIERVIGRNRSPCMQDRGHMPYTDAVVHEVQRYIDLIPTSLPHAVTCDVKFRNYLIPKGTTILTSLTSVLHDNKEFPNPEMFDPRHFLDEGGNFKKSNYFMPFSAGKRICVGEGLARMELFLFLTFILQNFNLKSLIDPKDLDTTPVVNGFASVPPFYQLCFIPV

Cytochrome P450 3A5 = Cytochrome P450 3A5 (Homo sapiens, UniProt P20815); experiment: Activity of human CYP3A5 expressed in microsomes isolated from baculovirus infected insect cell assessed as enzyme-mediated 2-amino-3-((1-carboxy-2-(4-((6-methoxy-1-methyl-1H-benzo[d]imidazol-2-yl)methoxy)phenyl)ethyl)disulfanyl)propanoic acid formation at 20 uM after 2 hrs by radio-HPLC/LC-MS/MS analysis; assay type: ADME
Cytochrome P450 3A5, sequence (P20815 whole entry): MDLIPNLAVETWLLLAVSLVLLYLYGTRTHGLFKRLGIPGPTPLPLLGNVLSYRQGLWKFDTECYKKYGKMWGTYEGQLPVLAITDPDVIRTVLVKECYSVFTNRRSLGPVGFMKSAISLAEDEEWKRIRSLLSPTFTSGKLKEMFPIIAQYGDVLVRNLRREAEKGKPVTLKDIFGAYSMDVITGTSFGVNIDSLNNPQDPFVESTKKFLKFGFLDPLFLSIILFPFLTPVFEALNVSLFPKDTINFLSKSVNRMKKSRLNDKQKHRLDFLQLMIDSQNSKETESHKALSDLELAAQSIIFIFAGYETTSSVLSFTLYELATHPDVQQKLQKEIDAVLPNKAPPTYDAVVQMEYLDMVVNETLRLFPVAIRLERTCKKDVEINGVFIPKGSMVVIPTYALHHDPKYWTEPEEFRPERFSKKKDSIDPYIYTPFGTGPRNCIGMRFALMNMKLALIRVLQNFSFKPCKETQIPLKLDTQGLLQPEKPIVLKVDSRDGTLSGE
Summary of the method: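 Baculovirus-insect-cell microsomes expressing the human CYP (1 mg/ml protein) were incubated with [14C]rivoglitazone (20 μM) in 50 mM potassium phosphate (pH 7.4) or 100 mM Tris-HCl (pH 7.5) with an NADPH-generating system (2 mM NADP+, 20 mM glucose 6-phosphate, 2 units/ml G6PDH, 10 mM MgCl2) for 2 h at 37°C. Insect-cell control supersomes served as the control. Reactions were stopped with acetonitrile, and the concentrated supernatants were analysed by radio-HPLC, LC-MS and LC-MS/MS.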

Row | Structure (SMILES) | Drug metabolism (Cytochrome P450 2C8) | Drug metabolism [1] | Drug metabolism (Cytochrome P450 1A2) | Drug metabolism [2] | Drug metabolism (Liver microsome) | Drug metabolism [3] | Drug metabolism (Cytochrome P450 2C19) | Drug metabolism (Cytochrome P450 3A5)
1 | COc1ccc2nc(COc3ccc(CC(S)C(=O)O)cc3)n(C)c2c1 (stereo not drawn) | metabolite_detected | metabolite_detected |  |  |  |  |  | 
2 | COc1ccc2nc(COc3ccc(C[14CH]4SC(=O)NC4=O)cc3)n(C)c2c1.Cl (racemic) |  |  | metabolite_not_detected | metabolite_not_detected | metabolite_detected | metabolite_detected | metabolite_not_detected | metabolite_not_detected
